The source of these data is ChEMBL document CHEMBL5653631, “A Potent and Selective ULK1 Inhibitor Suppresses Autophagy and Sensitizes Cancer Cells to Nutrient Stress” (iScience, 2018).

Assay [1] concerns the target T1, Ephrin type-B receptor 3 (Homo sapiens) (UniProt P54753).
T1 sequence (whole entry): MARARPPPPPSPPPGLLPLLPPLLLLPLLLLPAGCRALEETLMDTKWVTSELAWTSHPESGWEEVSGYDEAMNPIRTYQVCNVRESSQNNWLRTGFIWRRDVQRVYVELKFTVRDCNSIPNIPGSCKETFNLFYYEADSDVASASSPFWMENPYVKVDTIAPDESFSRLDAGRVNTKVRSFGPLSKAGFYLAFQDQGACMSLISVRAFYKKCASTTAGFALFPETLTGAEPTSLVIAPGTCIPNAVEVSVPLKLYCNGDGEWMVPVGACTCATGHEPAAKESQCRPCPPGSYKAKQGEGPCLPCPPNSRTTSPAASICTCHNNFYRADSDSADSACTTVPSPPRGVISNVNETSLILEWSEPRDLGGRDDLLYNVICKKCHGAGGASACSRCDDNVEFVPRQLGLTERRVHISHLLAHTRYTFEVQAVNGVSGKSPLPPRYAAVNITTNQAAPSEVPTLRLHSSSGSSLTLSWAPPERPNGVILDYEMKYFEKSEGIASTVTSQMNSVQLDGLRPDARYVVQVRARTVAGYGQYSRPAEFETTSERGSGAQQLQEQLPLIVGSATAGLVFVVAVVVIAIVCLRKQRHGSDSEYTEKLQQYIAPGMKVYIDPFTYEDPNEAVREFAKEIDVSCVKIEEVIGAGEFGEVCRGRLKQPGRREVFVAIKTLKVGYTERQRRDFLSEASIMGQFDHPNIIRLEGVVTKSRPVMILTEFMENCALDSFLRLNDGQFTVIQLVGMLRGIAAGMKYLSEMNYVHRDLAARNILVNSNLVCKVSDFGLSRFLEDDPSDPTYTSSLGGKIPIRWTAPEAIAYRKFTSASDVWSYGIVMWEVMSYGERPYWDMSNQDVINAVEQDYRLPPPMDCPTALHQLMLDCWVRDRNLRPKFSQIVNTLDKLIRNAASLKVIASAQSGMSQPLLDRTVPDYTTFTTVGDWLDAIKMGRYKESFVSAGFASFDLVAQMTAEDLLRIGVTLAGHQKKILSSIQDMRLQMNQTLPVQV
Put plainly: Inhibition of human recombinant EphB3 at 40 nM in presence of ATP by radiometric assay relative to control.

In the next assay the test system is U2OS. Put plainly: Inhibition of autophagy in human U2OS cells expressing […] assessed as DFCP1-positive puncta formation at 5 uM incubated for 2.5 hrs in presence of […] by Fluorescent microscopy based analysis. Type of assay: functional, cell-based. In short, it runs like this: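 U2OS cells stably expressing EGFP-DFCP1 treated 2.5 hr with vehicle or 100 nM AZD8055, with or without 5 μM inhibitor; imaged live by fluorescence microscopy; DFCP1-positive objects per cell counted in 20–25 cells per condition; mean ± SEM, two-tailed unpaired t test.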

The target in assay [2] is T2, Discoidin domain-containing receptor 2 (Homo sapiens) (UniProt Q16832).
T2 sequence (whole entry): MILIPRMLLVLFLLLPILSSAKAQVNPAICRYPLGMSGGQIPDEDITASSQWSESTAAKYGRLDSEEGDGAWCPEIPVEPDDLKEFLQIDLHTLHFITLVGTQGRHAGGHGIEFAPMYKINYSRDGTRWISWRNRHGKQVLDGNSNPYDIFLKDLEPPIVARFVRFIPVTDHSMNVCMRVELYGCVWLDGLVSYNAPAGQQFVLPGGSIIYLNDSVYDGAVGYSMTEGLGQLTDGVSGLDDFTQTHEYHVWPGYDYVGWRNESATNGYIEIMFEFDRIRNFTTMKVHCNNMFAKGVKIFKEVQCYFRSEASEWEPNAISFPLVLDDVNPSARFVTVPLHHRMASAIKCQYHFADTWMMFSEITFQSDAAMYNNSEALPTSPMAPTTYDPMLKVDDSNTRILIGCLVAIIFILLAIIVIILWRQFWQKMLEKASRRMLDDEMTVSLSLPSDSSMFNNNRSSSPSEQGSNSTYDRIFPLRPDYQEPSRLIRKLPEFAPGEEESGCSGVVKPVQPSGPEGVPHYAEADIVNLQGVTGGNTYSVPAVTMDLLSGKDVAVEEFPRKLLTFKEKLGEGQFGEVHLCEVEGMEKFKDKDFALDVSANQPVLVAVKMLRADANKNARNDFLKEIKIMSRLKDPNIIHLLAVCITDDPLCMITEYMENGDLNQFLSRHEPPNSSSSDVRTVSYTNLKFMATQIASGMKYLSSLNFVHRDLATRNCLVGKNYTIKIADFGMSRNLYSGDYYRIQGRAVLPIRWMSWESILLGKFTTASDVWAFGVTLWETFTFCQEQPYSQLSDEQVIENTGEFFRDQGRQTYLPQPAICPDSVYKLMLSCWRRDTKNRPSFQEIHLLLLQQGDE
Put plainly: Inhibition of human recombinant DDR2 at 500 nM in presence of ATP by radiometric assay relative to control.

The target of assay [3] is Bone morphogenetic protein receptor type-1B (Homo sapiens) (UniProt O00238). Put plainly: Inhibition of human recombinant BMPR1B at 500 nM in presence of ATP by radiometric assay relative to control. An outline of the steps: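 Part of a radiometric in vitro activity panel of 327 recombinant human kinases. Each kinase was tested in duplicate at one inhibitor concentration. Activity remaining was expressed as a percentage of the vehicle control, and percent inhibition was taken as 100 minus that value.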

Assay [4] concerns the target T3, Serine/threonine-protein kinase STK11 (Homo sapiens) (UniProt Q15831).
T3 sequence (whole entry): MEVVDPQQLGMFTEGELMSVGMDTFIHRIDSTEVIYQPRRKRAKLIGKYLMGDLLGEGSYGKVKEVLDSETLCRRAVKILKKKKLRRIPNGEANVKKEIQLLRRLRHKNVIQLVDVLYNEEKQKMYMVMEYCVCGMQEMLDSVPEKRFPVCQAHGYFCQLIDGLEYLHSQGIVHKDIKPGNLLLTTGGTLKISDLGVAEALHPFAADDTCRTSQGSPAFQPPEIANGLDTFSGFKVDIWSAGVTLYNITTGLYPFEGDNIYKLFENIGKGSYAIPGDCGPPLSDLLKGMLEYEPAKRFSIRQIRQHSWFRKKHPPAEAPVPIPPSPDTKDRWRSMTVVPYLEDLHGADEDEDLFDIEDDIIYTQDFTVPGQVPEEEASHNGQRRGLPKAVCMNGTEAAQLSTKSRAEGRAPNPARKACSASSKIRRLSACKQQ
As to the kind of experiment: Inhibition of human recombinant LKB1 at 15 nM in presence of ATP by radiometric assay relative to control.

Broadly, the inhibition is how much of the control response was suppressed.

Structures are written as SMILES. Activity calls are given as the source filed them. The rule behind the calls is not given here.

Bone morphogenetic protein receptor type-1B (Homo sapiens), sequence (O00238 whole entry): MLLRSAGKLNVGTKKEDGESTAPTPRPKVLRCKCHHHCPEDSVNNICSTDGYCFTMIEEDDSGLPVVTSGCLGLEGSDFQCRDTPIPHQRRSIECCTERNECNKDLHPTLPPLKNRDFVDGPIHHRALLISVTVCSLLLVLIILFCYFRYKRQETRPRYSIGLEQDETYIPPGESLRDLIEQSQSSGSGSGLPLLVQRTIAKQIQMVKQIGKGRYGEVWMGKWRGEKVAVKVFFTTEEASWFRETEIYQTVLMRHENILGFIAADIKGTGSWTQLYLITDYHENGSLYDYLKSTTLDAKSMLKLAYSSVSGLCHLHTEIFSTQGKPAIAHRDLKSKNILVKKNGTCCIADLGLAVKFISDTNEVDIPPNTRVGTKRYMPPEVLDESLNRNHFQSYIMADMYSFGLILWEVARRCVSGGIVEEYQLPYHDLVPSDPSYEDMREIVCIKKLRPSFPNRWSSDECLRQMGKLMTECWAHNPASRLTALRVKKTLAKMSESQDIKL

Take `O=C(N[C@@H](C1CC1)C(F)(F)F)c1cc(-c2cnn3cc(-c4ccc(F)cc4)cnc23)cs1`: the inhibition in assay [1] worked out at 0%. Also, the inhibition result with U2OS was “Active”. With `CNC(=O)c1ccccc1Oc1nc(Nc2cc(OC)c(OC)c(OC)c2)ncc1Br`, the inhibition in assay [2] and in assay [3] was 0% each time.

As to `CC(C)[C@H](NC(=O)c1cc(-c2cnn3cc(-c4ccc(OCCN5CCCCC5)cc4)cnc23)cs1)C(F)(F)F`, the inhibition in assay [4] stood at 0%.
